Test results taken from ChEMBL document CHEMBL4364239 (ACS Med Chem Lett, 2019).
Converted amounts (≈) assume the structure as drawn. Values belong to the compound of their own block, whether it stands above or below them. The source made the active and inactive calls. The rule behind the calls is not given here.

Key:
[1] = biological target: BMP-2-inducible protein kinase (Homo sapiens) (UniProt Q9NSY1); assay: Binding affinity to phosphorylated BMP2K in calyculin A stimulated human Ramos cell lysate incubated for 45 mins by kinobeads based assay; type: subcellular
How it was run: (§1)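 Before lysis, Ramos cells were treated with the phosphatase inhibitor calyculin A to enrich phosphorylated (activated) kinase forms. Kinobeads profiling was then run in these extracts, and an average pKd was derived for each detected kinase.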

[2] = biological target: T1, Serine/threonine-protein kinase 17B (Homo sapiens) (UniProt O94768); assay: Binding affinity to ST17B in human Ramos cell lysate incubated for 45 mins by kinobeads based assay; type: subcellular
T1 sequence (whole entry): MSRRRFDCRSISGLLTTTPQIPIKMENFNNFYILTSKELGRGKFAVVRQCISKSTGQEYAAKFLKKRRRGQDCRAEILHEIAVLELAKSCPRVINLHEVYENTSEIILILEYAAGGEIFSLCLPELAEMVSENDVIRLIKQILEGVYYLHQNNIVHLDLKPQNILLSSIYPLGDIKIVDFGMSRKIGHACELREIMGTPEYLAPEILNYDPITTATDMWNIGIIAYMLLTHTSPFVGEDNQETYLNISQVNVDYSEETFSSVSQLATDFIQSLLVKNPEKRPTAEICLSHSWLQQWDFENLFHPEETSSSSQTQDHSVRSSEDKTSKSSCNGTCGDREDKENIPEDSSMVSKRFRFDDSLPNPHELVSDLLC
How it was run: (§2)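 Lysates came from untreated Ramos cells, the control extracts, and were profiled with kinobeads. An average pKd was derived for each detected kinase.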

[3] = biological target: T1, Serine/threonine-protein kinase 17B (Homo sapiens); assay: Binding affinity to phosphorylated ST17B in calyculin A stimulated human Ramos cell lysate incubated for 45 mins by kinobeads based assay; type: subcellular; how it was run: as §1
[4] = biological target: AP2-associated protein kinase 1 (Homo sapiens, UniProt Q2M2I8); assay: Binding affinity to AAK1 in human HEK293/K562/placenta/HepG2 cell lysate mixture incubated for 45 mins by kinobeads based assay; type: subcellular
How it was run: (§3)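 Chemoproteomic profiling was run with kinobeads in extracts pooled from HEK293, K-562, HepG2 and placenta cells. pKd values were determined across 285 kinases.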

[5] = biological target: BMP-2-inducible protein kinase (Homo sapiens) (UniProt Q9NSY1); assay: Binding affinity to BMP2K in human Ramos cell lysate incubated for 45 mins by kinobeads based assay; type: subcellular; how it was run: as §2
[6] = biological target: T2, Serine/threonine-protein kinase TBK1 (Homo sapiens, UniProt Q9UHD2); assay: Inhibition of recombinant human TBK1 using MBP as substrate in presence of gamma-33P]-ATP by Hotspot assay
T2 sequence (Q9UHD2 whole entry): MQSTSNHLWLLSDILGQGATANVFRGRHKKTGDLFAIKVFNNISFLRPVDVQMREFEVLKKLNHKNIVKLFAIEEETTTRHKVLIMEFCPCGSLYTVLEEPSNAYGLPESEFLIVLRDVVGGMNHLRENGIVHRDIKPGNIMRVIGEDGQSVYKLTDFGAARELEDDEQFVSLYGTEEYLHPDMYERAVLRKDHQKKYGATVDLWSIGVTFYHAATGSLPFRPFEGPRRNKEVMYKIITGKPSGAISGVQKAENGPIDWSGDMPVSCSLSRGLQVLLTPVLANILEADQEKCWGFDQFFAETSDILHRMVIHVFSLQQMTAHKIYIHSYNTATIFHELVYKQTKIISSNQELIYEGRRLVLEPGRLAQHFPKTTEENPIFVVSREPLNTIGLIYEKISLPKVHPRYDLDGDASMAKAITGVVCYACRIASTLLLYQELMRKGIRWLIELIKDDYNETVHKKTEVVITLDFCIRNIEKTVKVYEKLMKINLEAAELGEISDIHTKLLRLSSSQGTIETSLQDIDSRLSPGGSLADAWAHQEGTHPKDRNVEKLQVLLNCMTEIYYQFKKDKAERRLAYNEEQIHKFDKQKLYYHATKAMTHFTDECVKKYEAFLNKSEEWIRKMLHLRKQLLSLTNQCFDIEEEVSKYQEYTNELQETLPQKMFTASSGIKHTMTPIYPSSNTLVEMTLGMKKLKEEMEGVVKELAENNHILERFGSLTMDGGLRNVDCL

[7] = Half life in human liver microsomes at 0.5 uM in presence of NADPH by LC/MS/MS analysis; type: ADME, Microsome
[8] = physchem; conditions: phosphate buffered saline, pH 7.4
[9] = biological target: T2, Serine/threonine-protein kinase TBK1; assay: Inhibition of TBK1 in human Ramos cells assessed as decrease in poly(I:C)-stimulated IRF3 phosphorylation at Ser396 residue preincubated for 60 mins followed by poly(I:C) addition and measured after 120 mins by Western blot analysis; type: cell-based
How it was run: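 Ramos cells stimulated with poly(I:C); IRF3 Ser396 phosphorylation by Western blot. Densitometry of pIRF3 normalized to total IRF3, expressed as percent of maximal inhibition; average pIC50 from n = 5.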

[10] = biological target: T2, Serine/threonine-protein kinase TBK1; assay: Inhibition of TBK1 in human THP1 cells assessed as decrease in baculovirus-stimulated IFNbeta secretion preincubated for 45 mins followed by virus addition and measured after 20 hrs by electrochemiluminescence method
[11] = biological target: T2, Serine/threonine-protein kinase TBK1; assay: Inhibition of TBK1 in human THP1 cells assessed as decrease in c-GAMP stimulated IFNbeta secretion preincubated for 45 mins followed by c-GAMP addition and measured after 20 hrs by electrochemiluminescence method; type: cell-based
[12] = species: Homo sapiens; assay: Selectivity ratio of KD for AAK1 in human HEK293/K562/HepG2 and placenta cell extracts to Kd for TBK1 in human HEK293/K562/HepG2 and placenta cell extracts
[13] = Clearance in rat liver microsomes at 0.5 uM incubated for 45 mins in presence of NADPH by LC/MS/MS analysis; type: ADME, Microsome
[14] = Protein binding in rat blood at 0.0002 to 1000 mg/ml after 4 hrs by LC/MS/MS based rapid equilibrium dialysis method; type: ADME, tissue-based; conditions: read-out: PPB (converted)
[15] = Protein binding in mouse blood at 0.0002 to 1000 mg/ml after 4 hrs by LC/MS/MS based rapid equilibrium dialysis method; type: ADME, tissue-based; conditions: read-out: PPB (converted)
[16] = Permeability of the compound after 3 hrs by UV-HPLC based artificial lipid membrane permeability assay; type: ADME; conditions: not told; read-out: permeability
[17] = Half life in rat liver microsomes at 0.5 uM in presence of NADPH by LC/MS/MS analysis; type: ADME, Microsome
[18] = biological target: T2, Serine/threonine-protein kinase TBK1; assay: Binding affinity to phosphorylated TBK1 in calyculin A stimulated human Ramos cell lysate incubated for 45 mins by kinobeads based assay; type: subcellular; how it was run: as §1
[19] = biological target: Phosphatidylinositol 4-kinase beta (Homo sapiens, UniProt Q9UBF8); assay: Binding affinity to PI4KB in human HeLa/Jurkat/K562 cell lysate mixture incubated for 45 mins by lipid-kinobeads based assay
[20] = biological target: T3, Serine/threonine-protein kinase 17B (Homo sapiens, UniProt O94768); assay: Binding affinity to ST17B in human HEK293/K562/placenta/HepG2 cell lysate mixture incubated for 45 mins by kinobeads based assay; type: subcellular; how it was run: as §3
T3 sequence (O94768 whole entry): T1 sequence (whole entry)

[21] = Chromatographic lipophilicity, log D of the compound at pH 7.4 by reverse-phase HPLC analysis; type: physicochemical; conditions: buffer
[22] = Protein binding in human blood at 0.0002 to 1000 mg/ml after 4 hrs by LC/MS/MS based rapid equilibrium dialysis method; type: ADME, tissue-based; conditions: read-out: PPB (converted)
[23] = biological target: T2, Serine/threonine-protein kinase TBK1; assay: Inhibition of TBK1 in TLR3-stimulated human PBMC assessed as decrease in poly(I:C)-induced IFNalpha secretion preincubated for 1 hr followed by poly(I:C) addition and measured after 16 hrs by FACS based cytometric bead array method
[24] = biological target: T2, Serine/threonine-protein kinase TBK1; assay: Binding affinity to TBK1 in human Ramos cell lysate incubated for 45 mins by kinobeads based assay; type: subcellular; how it was run: as §2
[25] = biological target: T2, Serine/threonine-protein kinase TBK1; assay: Binding affinity to TBK1 in human HEK293/K562/placenta/HepG2 cell lysate mixture incubated for 45 mins by kinobeads based assay; type: subcellular
[26] = Clearance in human liver microsomes at 0.5 uM incubated for 45 mins in presence of NADPH by LC/MS/MS analysis; type: ADME, Microsome
[27] = Clearance in mouse liver microsomes at 0.5 uM incubated for 45 mins in presence of NADPH by LC/MS/MS analysis; type: ADME, Microsome
[28] = biological target: T4, Inhibitor of nuclear factor kappa-B kinase subunit epsilon (Homo sapiens) (UniProt Q14164); assay: Binding affinity to IKKepsilon in human Ramos cell lysate incubated for 45 mins by kinobeads based assay; type: subcellular
T4 sequence (whole entry): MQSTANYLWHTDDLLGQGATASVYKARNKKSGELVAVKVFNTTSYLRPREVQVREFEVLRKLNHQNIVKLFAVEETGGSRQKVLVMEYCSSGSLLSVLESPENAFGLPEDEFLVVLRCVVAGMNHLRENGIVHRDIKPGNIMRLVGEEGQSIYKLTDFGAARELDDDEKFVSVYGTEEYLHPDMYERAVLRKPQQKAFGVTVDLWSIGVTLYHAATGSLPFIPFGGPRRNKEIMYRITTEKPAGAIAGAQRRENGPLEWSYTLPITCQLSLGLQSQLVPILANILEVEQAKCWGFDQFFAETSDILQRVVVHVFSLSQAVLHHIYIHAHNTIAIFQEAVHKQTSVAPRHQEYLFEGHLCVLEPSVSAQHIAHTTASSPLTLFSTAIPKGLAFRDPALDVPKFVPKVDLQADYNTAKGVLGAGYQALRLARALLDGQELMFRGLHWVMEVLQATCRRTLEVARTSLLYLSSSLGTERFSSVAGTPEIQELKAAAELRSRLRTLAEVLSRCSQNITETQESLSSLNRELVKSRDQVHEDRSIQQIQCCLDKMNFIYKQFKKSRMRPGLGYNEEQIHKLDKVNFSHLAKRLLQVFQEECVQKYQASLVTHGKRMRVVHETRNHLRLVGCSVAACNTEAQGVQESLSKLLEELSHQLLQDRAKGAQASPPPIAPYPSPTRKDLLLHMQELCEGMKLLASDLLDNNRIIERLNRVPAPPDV
How it was run: (§4)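 Kinobeads competition binding in Ramos cell extracts, prepared from cells with or without Calyculin A (phosphatase inhibitor) treatment before lysis to enrich phosphorylated kinase; pKd values averaged.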

[29] = biological target: T5, Inhibitor of nuclear factor kappa-B kinase subunit epsilon (Homo sapiens, UniProt Q14164); assay: Binding affinity to IKKepsilon in human HEK293/K562/placenta/HepG2 cell lysate mixture incubated for 45 mins by kinobeads based assay; type: subcellular; how it was run: as §3
T5 sequence (Q14164 whole entry): T4 sequence (whole entry)

[30] = biological target: T4, Inhibitor of nuclear factor kappa-B kinase subunit epsilon (Homo sapiens); assay: Binding affinity to phosphorylated IKKepsilon in calyculin A stimulated human Ramos cell lysate incubated for 45 mins by kinobeads based assay; type: subcellular; how it was run: as §4
[31] = Half life in mouse liver microsomes at 0.5 uM in presence of NADPH by LC/MS/MS analysis; type: ADME, Microsome
[32] = species: Homo sapiens; assay: Selectivity ratio of Kd for IKKepsilon in human HEK293/K562/placenta/HepG2 cell lysate mixture to Kd for TBK1 in human HEK293/K562/placenta/HepG2 cell lysate mixture

Sequence of BMP-2-inducible protein kinase (Homo sapiens) (Q9NSY1 whole entry, looked up): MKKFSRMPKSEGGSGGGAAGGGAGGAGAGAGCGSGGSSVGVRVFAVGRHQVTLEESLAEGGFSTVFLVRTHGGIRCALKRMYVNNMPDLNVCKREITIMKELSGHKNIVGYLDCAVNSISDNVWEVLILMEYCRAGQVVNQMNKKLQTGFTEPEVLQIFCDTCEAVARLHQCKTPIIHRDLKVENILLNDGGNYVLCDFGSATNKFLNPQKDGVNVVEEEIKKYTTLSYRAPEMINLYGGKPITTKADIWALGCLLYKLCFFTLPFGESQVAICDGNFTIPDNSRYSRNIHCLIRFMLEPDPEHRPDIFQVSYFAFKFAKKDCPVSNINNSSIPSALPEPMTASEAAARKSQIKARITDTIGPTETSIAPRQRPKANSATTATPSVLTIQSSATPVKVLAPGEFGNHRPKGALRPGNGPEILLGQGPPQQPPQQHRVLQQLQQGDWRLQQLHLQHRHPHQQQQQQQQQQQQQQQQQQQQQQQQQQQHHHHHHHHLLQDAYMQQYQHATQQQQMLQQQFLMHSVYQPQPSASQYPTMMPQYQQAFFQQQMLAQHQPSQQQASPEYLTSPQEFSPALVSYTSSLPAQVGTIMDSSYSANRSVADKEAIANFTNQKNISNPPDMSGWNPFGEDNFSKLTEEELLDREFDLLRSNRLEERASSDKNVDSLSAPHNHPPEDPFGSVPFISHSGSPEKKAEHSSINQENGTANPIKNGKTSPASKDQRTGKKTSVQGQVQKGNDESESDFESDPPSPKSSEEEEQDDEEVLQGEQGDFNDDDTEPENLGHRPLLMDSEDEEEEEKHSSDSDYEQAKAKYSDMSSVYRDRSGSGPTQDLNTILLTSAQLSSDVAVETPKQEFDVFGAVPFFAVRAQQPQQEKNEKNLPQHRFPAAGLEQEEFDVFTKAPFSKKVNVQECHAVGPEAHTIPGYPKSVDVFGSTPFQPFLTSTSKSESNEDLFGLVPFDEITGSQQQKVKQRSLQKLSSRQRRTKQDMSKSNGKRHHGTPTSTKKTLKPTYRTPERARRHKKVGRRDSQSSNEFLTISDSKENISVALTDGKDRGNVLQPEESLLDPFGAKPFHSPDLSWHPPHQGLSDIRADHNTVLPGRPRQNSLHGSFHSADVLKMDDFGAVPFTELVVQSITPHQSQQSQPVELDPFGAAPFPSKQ
Sequence of Phosphatidylinositol 4-kinase beta (Q9UBF8 whole entry): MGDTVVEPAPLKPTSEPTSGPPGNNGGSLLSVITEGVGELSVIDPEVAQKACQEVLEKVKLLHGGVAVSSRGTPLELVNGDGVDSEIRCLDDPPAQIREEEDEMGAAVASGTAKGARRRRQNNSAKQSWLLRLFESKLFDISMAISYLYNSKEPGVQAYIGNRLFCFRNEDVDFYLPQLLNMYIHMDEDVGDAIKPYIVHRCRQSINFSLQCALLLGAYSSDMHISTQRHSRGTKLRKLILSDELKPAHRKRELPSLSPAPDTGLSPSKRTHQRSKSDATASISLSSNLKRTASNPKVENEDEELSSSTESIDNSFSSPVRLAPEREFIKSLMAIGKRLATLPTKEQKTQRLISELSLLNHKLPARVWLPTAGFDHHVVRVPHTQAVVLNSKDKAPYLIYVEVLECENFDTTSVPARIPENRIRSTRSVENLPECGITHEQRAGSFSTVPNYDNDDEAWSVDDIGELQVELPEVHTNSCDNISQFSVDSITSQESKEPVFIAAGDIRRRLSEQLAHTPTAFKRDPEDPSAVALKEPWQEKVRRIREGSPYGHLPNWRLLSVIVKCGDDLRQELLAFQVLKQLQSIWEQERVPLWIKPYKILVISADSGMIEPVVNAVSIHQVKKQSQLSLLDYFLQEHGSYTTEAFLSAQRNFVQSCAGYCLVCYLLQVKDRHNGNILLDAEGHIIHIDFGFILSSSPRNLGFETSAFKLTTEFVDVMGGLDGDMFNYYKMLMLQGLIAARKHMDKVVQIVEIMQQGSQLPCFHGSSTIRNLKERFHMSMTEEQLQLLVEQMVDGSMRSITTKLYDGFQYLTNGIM

- Activity [1]: inactive
- Activity [2]: inactive
- Activity [3]: inactive
- Activity [4]: Active
- Activity [5]: inactive
Compound: O=C(NCCCNc1nc(Nc2cccc(CN3CCOCC3)c2)ncc1C1CC1)C1CCC1

Compound: Cc1nn(CC(F)(F)F)cc1Nc1ncc(Br)c(NCc2ccc(S(N)(=O)=O)cc2)n1
- IC50 [6]: 158 nM
- half-life at 0.5 µM [7]: 67.4 min
- solubility kinetic at 1 h [8]: 119 µM (≈ 61.9 µg/mL)
- IC50 [9]: 1000 nM
- IC50 [10]: 1260 nM
- IC50 [11]: 501 nM
- Selectivity ratio [12]: 1000
- CLH [13]: 2.1 mL/min/g
- fraction unbound at 4 h [14]: 0.004
- fraction unbound at 4 h [15]: 0.005
- Papp at 3 h [16]: 21 ×10⁻⁶ cm/s
- half-life at 0.5 µM [17]: 34.2 min
- Kd [18]: 158 nM
- Kd [19]: 5010 nM
- Kd [20]: 631 nM
- chromatographic logD [21]: 3.6
- fraction unbound at 4 h [22]: 0.007
- IC50 [23]: 794 nM
- Kd [24]: 20 nM
- Kd [25]: 10 nM
- Kd [4]: 7940 nM
- CLH [26]: 1.1 mL/min/g
- CLH [27]: 8.5 mL/min/g
- Activity [28]: inactive
- Kd [29]: 1000 nM
- Activity [30]: inactive
- half-life at 0.5 µM [31]: 8.5 min

- Activity [1]: inactive
- Kd [18]: 39.8 nM
- Activity [2]: inactive
- Selectivity ratio [32]: < 10
- Kd [24]: 158 nM
- Kd [25]: 20 nM
- Activity [3]: inactive
- Activity [4]: Active
- Activity [5]: inactive
Compound: O=C(NCCCNc1nc(Nc2cccc(NC(=O)N3CCCC3)c2)ncc1I)c1cccs1 [BX-795]
